Laboratory results taken from ChEMBL document CHEMBL1147401, “Bruceanols D, E, and F three new cytotoxic quassinoids from Brucea antidysenterica” (1993).
≈ marks a conversion by molar mass, not a printed value.

Key:
Format in all cases: functional
Conditions in all cases: read-out: ED50 (the source's name)
KB = assay: Cytotoxicity against human KB cells
Method in brief: (§1)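 In vitro cytotoxicity assay run by published protocols. Cell panel: human malignant melanoma ([…]), lung carcinoma (A-549), ileocecal adenocarcinoma (HCT-8), nasopharyngeal epidermoid carcinoma (KB), medulloblastoma (TE-671), and murine lymphocytic leukemia (P-388).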

A549 = assay: Cytotoxicity against human A549 cells; method in brief: as §1
HCT-8 = assay: Cytotoxicity against human HCT8 cells; method in brief: as §1
P388 = assay: Cytotoxicity against mouse P388 cells; method in brief: as §1
TE-671 = assay: Cytotoxicity against human TE671 cells; method in brief: as §1
RPMI-7951 = assay: Cytotoxicity against human RPMI7951 cells; method in brief: as §1

| SMILES | EC50 (KB) | EC50 (A549) | EC50 (HCT-8) | EC50 (P388) | EC50 (TE-671) | EC50 (RPMI-7951) |
| --- | --- | --- | --- | --- | --- | --- |
| COC(=O)[C@]12OC[C@]34[C@H]([C@@H](O)[C@@H]1O)[C@@]1(C)[C@H](O)C(=O)C[C@@H](C)[C@@H]1C[C@H]3OC(=O)[C@H](OC(=O)/C=C(\C)C(C)C)[C@@H]24 [BRUCEANOL E] | 0.55 µg/mL (≈ 0.999 µM) | 3.75 µg/mL (≈ 6.81 µM) | 0.37 µg/mL (≈ 0.672 µM) | 0.57 µg/mL (≈ 1.04 µM) | 0.12 µg/mL (≈ 0.218 µM) | 0.11 µg/mL (≈ 0.2 µM) |
| COC(=O)[C@]12OC[C@]34[C@H]([C@@H](O)[C@@H]1O)[C@@]1(C)[C@H](O)C(=O)C=C(C)[C@@H]1C[C@H]3OC(=O)[C@H](OC(=O)/C=C(\C)C(C)C)[C@@H]24 [BRUCEANOL D] | 0.08 µg/mL (≈ 0.146 µM) | 0.55 µg/mL (≈ 1 µM) | 0.09 µg/mL (≈ 0.164 µM) | 0.09 µg/mL (≈ 0.164 µM) | 0.08 µg/mL (≈ 0.146 µM) | 0.09 µg/mL (≈ 0.164 µM) |
| COC(=O)[C@]12OC[C@]34[C@H]([C@@H](O)[C@@H]1O)[C@@]1(C)C(=O)C(O)=C[C@@H](C)[C@@H]1C[C@H]3OC(=O)[C@H](OC(=O)/C=C(\C)C(C)C)[C@@H]24 [BRUCEANOL F] | 0.43 µg/mL (≈ 0.784 µM) | 0.55 µg/mL (≈ 1 µM) | 0.13 µg/mL (≈ 0.237 µM) | 0.36 µg/mL (≈ 0.656 µM) | 0.09 µg/mL (≈ 0.164 µM) | 0.09 µg/mL (≈ 0.164 µM) |
